The values that follow come from ChEMBL document CHEMBL3425408, “Design, synthesis, in vitro, and in vivo anticancer and antiangiogenic activity of novel 3-arylaminobenzofuran derivatives targeting the colchicine site on tubulin” (J Med Chem, 2015).

Molecules are shown by their SMILES. Activity calls are given as the source filed them. The rule behind the calls is not given here.

By IC50 is commonly meant the concentration at which inhibition is half-maximal. Read a low IC50 as greater potency.

The test system of one experiment is Jurkat. The experiment can be described thus: Antiproliferative activity against human Jurkat cells after 72 hrs by (3-(4,5-dimethylthiazol-2-yl)-2,5-diphenyltetrazolium bromide test. Type of experiment: functional, cell-based. The method in brief:
(§1)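 Jurkat, RS4;11 and HL-60 cells grown in RPMI-1640; MCF-7, A549, HeLa and HT-29 cells grown in DMEM; both media with 10% FBS and penicillin/streptomycin. 8 × 10^3 cells per well were preincubated 18 h at 37 °C, 5% CO2, then exposed 72 h to a concentration range (DMSO ≤0.25%). Read-out was MTT; IC50 was taken against cells given the maximum DMSO. Mean ± SE of at least three experiments.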

The next experiment concerns HeLa. The experiment can be described thus: Antiproliferative activity against human HeLa cells after 72 hrs by (3-(4,5-dimethylthiazol-2-yl)-2,5-diphenyltetrazolium bromide test. Type of experiment: functional, cell-based.
The nature of experiment [1]: Antiproliferative activity against human RS4:11 cells after 72 hrs by (3-(4,5-dimethylthiazol-2-yl)-2,5-diphenyltetrazolium bromide test. The note with it: RS4-11, 72 h. The experiment is classed as functional, cell-based. The gist of the method:
as §1

The next experiment has as its system HT-29. The experiment can be described thus: Antiproliferative activity against human HT-29 cells after 72 hrs by (3-(4,5-dimethylthiazol-2-yl)-2,5-diphenyltetrazolium bromide test. The experiment is classed as functional, cell-based. Particulars: HT-29, 72 h.
A further experiment concerns MCF7. The experiment is described as follows: Antiproliferative activity against human MCF7 cells after 72 hrs by (3-(4,5-dimethylthiazol-2-yl)-2,5-diphenyltetrazolium bromide test. Particulars: MCF7, 72 h. The experiment is classed as functional, cell-based.
The subject of the next experiment is A549. The experiment is described as follows: Antiproliferative activity against human A549 cells after 72 hrs by (3-(4,5-dimethylthiazol-2-yl)-2,5-diphenyltetrazolium bromide test. Type of experiment: functional, cell-based. The note with it: A549, 72 h.
A short description of experiment [2]: Antiproliferative activity against human HL60 cells after 72 hrs by (3-(4,5-dimethylthiazol-2-yl)-2,5-diphenyltetrazolium bromide test. The experiment is classed as functional, cell-based. The note with it: HL-60, 72 h. The gist of the method:
as §1

A further experiment has as its target Tubulin (Bos taurus, UniProt Q6B856+Q862L2+Q862F3). The experiment can be described thus: Inhibition of bovine brain tubulin assembly after 20 mins incubation by spectrophotometric analysis. The method in brief: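 Bovine brain tubulin (10 μM) was preincubated with varying compound concentrations in glutamate buffer at 30 °C, then chilled to 0 °C. GTP was added to 0.4 mM final and the mixture warmed to 30 °C in cuvettes.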

Another experiment relates to HUVEC. The experiment can be described thus: Cytotoxicity against human HUVEC cells after 72 hrs by MTT assay. The experiment is classed as cell-based. The gist of the method: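 HUVECs were isolated from umbilical cord veins, kept in M200 with low-serum growth supplement and used at passages 1–6. […] Mean ± SEM of three separate experiments.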
A general note: Formazan colour is commonly taken as a measure of viable cells.

A further experiment deals with MDA-MB-231. The experiment is described as follows: Cytotoxicity against human MDA-MB-231 cells after 72 hrs by MTT assay. The experiment is classed as functional, cell-based. The note with it: MDA-MB-231, 72 h.
The next experiment relates to Mus musculus. The experiment can be described thus: In vivo antitumor activity against mouse BNL 1ME A.7R.1 cells allografted in Balb/c mouse assessed as reduction in tumor growth at 5 mg/kg, ip up to 8 days relative to vehicle treated control. Type of experiment: functional, organism-based. Also noted: dose 5 mg/kg. The gist of the method: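 Male Balb/c mice, 8 weeks old, received 10^7 BNL 1ME A.7R.1 cells in 200 μL PBS subcutaneously in the dorsal region. Mice were randomised into groups of 5 and dosed ip daily from day 2. Vehicle was 0.9% NaCl with 5% PEG 400 and 0.5% Tween 80, at 7 μL/g. Tumours were measured daily by caliper for 7 days; V = AB²/2.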

With `COC(=O)c1oc2cccc(OC)c2c1Nc1cc(OC)c(OC)c(OC)c1`, the IC50 in the experiment on Jurkat was over 10000 nM; in the experiment on HeLa, over 10000 nM; in experiment [1] it was over 10000 nM; in the experiment on HT-29 it was over 10000 nM; with MCF7 it was over 10 µM; with A549 it was over 10 µM. In experiment [2], the IC50 was over 10000 nM.

Consider `CCOC(=O)c1oc2c(OC)cccc2c1Nc1cc(OC)c(OC)c(OC)c1`, for which the IC50 is 290 nM in the experiment on Jurkat; 270 nM in the experiment on HeLa; 230 nM in [1]; 110 nM with HT-29; 2.1 µM with MCF7; 1.1 µM with A549. Besides, the IC50 came to 590 nM in experiment [2] and 6.4 µM on Tubulin.

Take `CCOC(=O)c1oc2ccccc2c1Nc1cc(OC)c(OC)c(OC)c1`: the IC50 amounted to 180 nM in the experiment with Jurkat; 1330 nM in the experiment on HeLa; 300 nM in [1]; 1600 nM with HT-29; 6.6 µM in the experiment with MCF7; 5.47 µM in the experiment on A549. Besides, the IC50 in experiment [2] is 2500 nM.

For `CCOC(=O)c1oc2cccc(OC)c2c1Nc1cc(OC)c(OC)c(OC)c1`, the IC50 with Jurkat was over 10000 nM; with HeLa it was over 10000 nM; in [1], over 10000 nM; in the experiment with HT-29, over 10000 nM; in the experiment on MCF7, over 10 µM; in the experiment on A549, over 10 µM. The compound also had an IC50 in [2] of over 10000 nM.

For `COC(=O)c1oc2c(O)c(OC)ccc2c1C(=O)c1cc(OC)c(OC)c(OC)c1`, the IC50 in the experiment on HUVEC and in the experiment on MDA-MB-231 was 1 nM in each case.

In the case of `COC(=O)c1oc2c(OC)cccc2c1Nc1cc(OC)c(OC)c(OC)c1`, the IC50 worked out at 30 nM with Jurkat; 130 nM in the experiment on HeLa; 1 nM in [1]; 290 nM with HT-29; 0.52 µM with MCF7; 1.27 µM with A549. In addition, the IC50 in experiment [2] came out at 320 nM; against Tubulin, 7.6 µM.

For `COC(=O)c1oc2ccc(OC)cc2c1Nc1cc(OC)c(OC)c(OC)c1`, the IC50 with Jurkat was determined as 210 nM; in the experiment with HeLa, 250 nM; in [1], 39 nM; in the experiment with HT-29, 240 nM; with MCF7, 7.9 µM; with A549, 1.57 µM. In addition, the IC50 in experiment [2] came to 470 nM; on Tubulin, 7.5 µM.

As to `CCOc1cccc2c(Nc3cc(OC)c(OC)c(OC)c3)c(C(=O)OC)oc12`, the IC50 in the experiment with Jurkat was 3700 nM; in the experiment with HeLa, 2530 nM; in [1], 400 nM; in the experiment on HT-29, 3200 nM; in the experiment with MCF7, over 10 µM; in the experiment with A549, 8.9 µM. Also, the IC50 in experiment [2] turned out to be 4200 nM.

Turning to `COc1ccc(/C=C\c2cc(OC)c(OC)c(OC)c2)cc1OP(=O)(O)O`, the inhibition entry in the experiment on Mus musculus is “Active”.

`CCOC(=O)c1oc2c(OCC)cccc2c1Nc1cc(OC)c(OC)c(OC)c1`: the IC50 in the experiment with Jurkat was 9100 nM; with HeLa, 3280 nM; in experiment [1] it was 3000 nM; in the experiment with HT-29, 5300 nM; with MCF7, over 10 µM; in the experiment with A549 it was 7.25 µM. Also, in [2], the IC50 was 5500 nM.

`CCOC(=O)c1oc2ccc(OC)cc2c1Nc1cc(OC)c(OC)c(OC)c1`: the IC50 in the experiment with Jurkat is 2300 nM; with HeLa, 1260 nM; in experiment [1], 190 nM; with HT-29, 1400 nM; in the experiment on MCF7, 2.9 µM; in the experiment with A549, 8.9 µM. This compound showed an IC50 in [2] of 3400 nM.

Regarding `COc1ccc(/C=C\c2cc(OC)c(OC)c(OC)c2)cc1O` [COMBRETASTATIN A4], the IC50 in experiment [1] was 0.8 nM; in experiment [2], 1 nM.

Consider `COC(=O)c1oc2ccccc2c1Nc1cc(OC)c(OC)c(OC)c1`, for which the IC50 in the experiment on Jurkat was determined as 4100 nM; with HeLa, 260 nM; in experiment [1], 430 nM; in the experiment with HT-29, 930 nM; with MCF7, 7.8 µM; in the experiment on A549 it was 5.28 µM. This compound also displayed an IC50 in experiment [2] of 4400 nM.
